Laboratory results as given in ChEMBL document CHEMBL1125131, “Long-acting dihydropyridine calcium antagonists. 4. Synthesis and structure-activity relationships for a series of basic and nonbasic derivatives of 2-[(2-aminoethoxy)methyl]-1,4-dihydropyridine calcium antagonists” (J Med Chem, 1990).

What was measured:
Cavia porcellus = organism: Cavia porcellus; assay: Negative logarithm of the concentration required to depress contraction in the Langendorff perfused guinea pig heart by 25%; type: functional
Rattus norvegicus = organism: Rattus norvegicus; assay: Concentration required to block [Ca2+] induced contraction of K+ depolarized rat aorta by 50%; type: functional
[1] = Selectivity index, inhibition of [Ca2+] induced contraction of K+ depolarized rat aorta (IC50) to inhibition of contraction of guinea pig heart (IC25); type: functional, Cavia porcellus
Canis familiaris [2] = assay: The compound was tested for % decrease in coronary vasodilator activity in anesthetized dogs following intravenous administration; type: functional, Canis lupus familiaris
Method in brief: (§1)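 Anesthetized beagle dogs were catheterized to record blood pressure and left ventricular pressure and to give compound intravenously, as one single dose for duration of action. Coronary blood flow was measured by hydrogen clearance with platinum electrodes in the coronary sinus and femoral artery, and cardiac output by thermodilution. Coronary vascular resistance was derived from these measurements.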

Canis familiaris [3] = organism: Canis familiaris; assay: Duration of time taken for the compound for % decrease in coronary vasodilator activity; type: functional, Canis lupus familiaris; method in brief: as §1
Canis familiaris [4] = assay: Percent decrease in coronary vasodilator activity in anesthetized dogs following intravenous administration was determined; type: functional, Canis lupus familiaris; method in brief: as §1
Canis familiaris [5] = organism: Canis familiaris; assay: Duration of time taken for percent decrease in coronary vasodilator activity; type: functional, Canis lupus familiaris; method in brief: as §1
[6] = Plasma clearance in dogs after intravenous administration; type: ADME, organism-based, Canis lupus familiaris; settings: dog
[7] = Plasma half-life in dog after intravenous administration; type: ADME, organism-based, Canis lupus familiaris
[8] = Volume of distribution in dog after intravenous administration; type: ADME, organism-based, Canis lupus familiaris; settings: in vivo, read-out: Volume of distribution

IC50 (Rattus norvegicus)	clearance [6]	half-life [7]	Vd [8]	Compound	pIC25 (Cavia porcellus)	Selectivity index [1]	Decrease (Canis familiaris [2])	Duration of action (Canis familiaris [3])	Decrease (Canis familiaris [4])	Duration of action (Canis familiaris [5])
50.1 nM				CCO/C(O)=C1\C(COCCNC(=O)NCCN)=NC(C)=C(C(=O)OC)C1c1ccccc1Cl.O=C(O)/C=C\C(=O)O (stereo not given)	7.1	1.6				
7.94 nM				CCO/C(O)=C1\C(COCCNS(N)(=O)=O)=NC(C)=C(C(=O)OC)C1c1ccccc1Cl (stereo not given)	7.1	10				
25.1 nM				CCO/C(O)=C1\C(COCCNCC(=O)NC)=NC(C)=C(C(=O)OC)C1c1ccccc1Cl (stereo not given)	6.9	5				
100 nM				CCO/C(O)=C1\C(COCCNCC(=O)NCCN)=NC(C)=C(C(=O)OC)C1c1ccccc1Cl (stereo not given)	7	1				
63.1 nM				CCO/C(O)=C1\C(COCCN(CC(N)=O)CC(N)=O)=NC(C)=C(C(=O)OC)C1c1ccccc1Cl (stereo not given)	6	16				
15.8 nM				CCO/C(O)=C1\C(COCCNC(=O)NCCN2CCNC2=O)=NC(C)=C(C(=O)OC)C1c1ccccc1Cl (stereo not given)	6.2	40				
5.01 nM				CCO/C(O)=C1\C(COCCNCC(=O)NCCOC)=NC(C)=C(C(=O)OC)C1c1ccccc1Cl (stereo not given)	7.5	6				
15.8 nM				CCO/C(O)=C1\C(COCCNC(C)=O)=NC(C)=C(C(=O)OC)C1c1ccccc1Cl (stereo not given)	7.6	1.6				
158 nM				CCO/C(O)=C1\C(COCCNC(=O)Nc2ccnc(O)n2)=NC(C)=C(C(=O)OC)C1c1ccccc1Cl (stereo not given)	7.7	0.1				
10 nM				CCO/C(O)=C1\C(COCCNC(C)C(N)=O)=NC(C)=C(C(=O)OC)C1c1ccccc1Cl (stereo not given)	7.2	6	73%	150 min		
3.16 nM				CCO/C(O)=C1\C(COCCNC(=O)NC)=NC(C)=C(C(=O)OC)C1c1ccccc1Cl (stereo not given)	7.6	13				
20 nM				CCO/C(O)=C1\C(COCCNC(=O)NCC(N)=O)=NC(C)=C(C(=O)OC)C1c1ccccc1Cl (stereo not given)	6.4	20				
3.16 nM				CCO/C(O)=C1\C(COCCNC(C)(C)C(N)=O)=NC(C)=C(C(=O)OC)C1c1ccccc1Cl (stereo not given)	7.6	8	85%	210 min		
3.98 nM	7 mL/min/kg	4.7 h	3 L/kg	CCO/C(O)=C1\C(COCCNCC(N)=O)=NC(C)=C(C(=O)OC)C1c1ccccc1Cl (stereo not given)	7.1	20	88%	>300 min		

The remaining lines, values behind:

Compound	IC50 (Rattus norvegicus)	clearance [6]	half-life [7]	Vd [8]	pIC25 (Cavia porcellus)	Selectivity index [1]	Decrease (Canis familiaris [2])	Duration of action (Canis familiaris [3])	Decrease (Canis familiaris [4])	Duration of action (Canis familiaris [5])
CCOC(=O)CNC(=O)NCCOCC1=C(C(=O)OCC)C(c2ccccc2Cl)/C(=C(\O)OC)C(C)=N1 (stereo not given)	10 nM				7	10	61%	15 min		
CCO/C(O)=C1\C(COCCN(C)S(N)(=O)=O)=NC(C)=C(C(=O)OC)C1c1ccccc1Cl (stereo not given)	25.1 nM				6.7	8				
CCO/C(O)=C1\C(COCC/N=C(/NC)NC#N)=NC(C)=C(C(=O)OC)C1c1ccccc1Cl (stereo not given)	6.31 nM				7.5	5				
CCO/C(O)=C1\C(COCC/N=C(\NC#N)NCCN(C)C)=NC(C)=C(C(=O)OC)C1c1ccccc1Cl (stereo not given)	50.1 nM				6.8	3				
CCO/C(O)=C1\C(COCCNC(=O)c2cnccn2)=NC(C)=C(C(=O)OC)C1c1ccccc1Cl (stereo not given)	39.8 nM				7.5	0.8				
CCO/C(O)=C1\C(COCCN(C)C(=O)NC)=NC(C)=C(C(=O)OC)C1c1ccccc1Cl (stereo not given)	20 nM				7	5			68%	15 min
CCO/C(O)=C1\C(COCCNC(=O)c2ccc(O)nc2)=NC(C)=C(C(=O)OC)C1c1ccccc1Cl (stereo not given)	6.31 nM				7	16				
CCO/C(O)=C1\C(COCCNC(=O)c2cccnc2)=NC(C)=C(C(=O)OC)C1c1ccccc1Cl (stereo not given)	15.8 nM				7.6	1.6				
CCO/C(O)=C1\C(COCCN(C)/C(=N/C)NC#N)=NC(C)=C(C(=O)OC)C1c1ccccc1Cl (stereo not given)	25.1 nM				6.6	10				
COC(=O)C1=C(C)NC(C)=C(C(=O)OC)C1c1ccccc1[N+](=O)[O-] [NIFEDIPINE]					7.5		77%	36 min		
